Shown are actives, neighbours in structure and some others; about 1.9% of the full set was active somewhere.
PglD inh: PglD (C. jejuni) enzyme inhibition; 360,000 tested, 0.098% active; AID 602405; purified PglD enzyme, DTNB colorimetric CoA detection; inhibition, % at 12.5 µM; in the data active = inhibition above about 16%, passing the limit was not always enough
SR-BI uptake up: activators of SR-BI mediated HDL lipid uptake. CHO ldlA[mSR-BI] cells, DiI-HDL uptake fluorescence, 3 h; 100 = double the neutral-control signal. activation, % at 12.5 µM. 320,000 tested, 0.096% active. AID 504775;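 active = mean replicate activation of at least 60% and every replicate at or above 60%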;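 also: 0% = median plate neutral-control signal and 100% = twice that signal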
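Assay system: LDL receptor-deficient CHO ldlA cells overexpressing murine SR-BI / Medium: BSA-supplemented, HEPES-buffered Ham's F12, pH 7.4 / Probe or stimulus: DiI-labelled HDL at 10 µg/mL final / Timing: compound with DiI-HDL co-incubation, 3 h at 37 °C / Technique: bottom-read cell fluorescence after medium removal, ex 550/em 595 nm / Measure: HDL uptake via cellular fluorescence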
Env fusion inh: blocks HIV Env-driven cell-cell fusion; 360,000 tested, 1.1% active; AID 651610; HeLa-JRFL Env/CEM21 cell fusion, luciferase; inhibition, % at 12.3 µM;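 active = mean replicate inhibition score of at least 50 and every replicate individually at or above 50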;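 also: 0% = plate neutral controls and 100% = maraviroc near 300 nM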
SR-BI DiI inh: blocks mouse SR-BI lipid uptake from DiI-HDL. ldlA[mSR-BI] CHO cells, DiI-HDL uptake fluorescence, 3 h. 320,000 tested, 0.96% active. inhibition, % at 12.5 µM. AID 488896;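 active = mean replicate inhibition of at least 70% and a set share of replicates each scoring 70 or more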;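 also: 0% = median of neutral control wells and 100% = median of positive control wells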
Target sequence (Q61009 whole entry, looked up): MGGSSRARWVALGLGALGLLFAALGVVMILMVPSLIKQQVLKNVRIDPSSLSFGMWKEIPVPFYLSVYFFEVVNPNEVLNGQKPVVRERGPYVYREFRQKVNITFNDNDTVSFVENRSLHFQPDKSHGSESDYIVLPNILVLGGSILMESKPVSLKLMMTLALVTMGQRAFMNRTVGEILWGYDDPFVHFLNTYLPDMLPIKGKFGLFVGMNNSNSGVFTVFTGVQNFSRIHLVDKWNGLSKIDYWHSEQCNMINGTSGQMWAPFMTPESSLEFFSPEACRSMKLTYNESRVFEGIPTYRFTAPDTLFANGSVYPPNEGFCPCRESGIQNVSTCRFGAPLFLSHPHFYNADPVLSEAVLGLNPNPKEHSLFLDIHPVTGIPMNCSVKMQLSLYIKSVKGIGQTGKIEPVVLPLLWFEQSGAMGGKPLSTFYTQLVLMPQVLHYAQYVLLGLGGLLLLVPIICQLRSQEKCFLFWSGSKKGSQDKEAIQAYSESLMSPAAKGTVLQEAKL
Rtt109 HAT inh: C. albicans Rtt109 histone acetyltransferase inhibition; inhibition, % at 34.9 µM; purified Rtt109/Vps75, ThioGlo CoA-SH fluorescence, 4 h; Q5AAJ8; 330,000 tested, 0.16% active; AID 540336;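 active = inhibition of at least 50% in every replicate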
N-glyco inh: blocks N-linked glycosylation in D54 reporter cells. D54 ERlucT glycosylation luciferase reporter, 24 h; percent of 100 nM tunicamycin response. reporter increase, % at 12.5 µM. 360,000 tested, 0.23% active;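 active = mean luciferase reporter signal, scaled so untreated is 0 and the glycosylation-blocking control 100, at or above a set limit in every replicate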;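 also: luciferase carries N-glycosylation sites so blocking glycosylation raises the light; 0% = median of neutral control wells and 100% = median of 100 nM tunicamycin wells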
Starred values were filed as active, the others as inactive; ? = inconclusive; / = not tested or not shown; [ ] = dose if it differs, or a comment.

SMILES	PglD inh	SR-BI uptake up	Env fusion inh	SR-BI DiI inh	Rtt109 HAT inh	N-glyco inh
COc1cc(-c2noc(C)c2/C=C/c2ccc(N)cc2)cc(OC)c1OC	-3.0	-35.9	/	35.9	-0.8	43.4*
Nc1nc(Cl)cc(N2CCC(c3cc(-c4ccc(Cl)cc4Cl)n[nH]3)CC2)n1	0.1	10.5	101.5*	-10.5	0.5	2.3
CO[C@H]1CN(C)C(=O)c2ccc(NC(=O)C3CC3)cc2OC[C@@H](C)N(C(=O)C2CCCCC2)C[C@@H]1C	-1.1	/	13.7[16.7 µM]	/	/	/
Cn1cccc1/C=N/NC(=O)c1cccnc1	-5.1	19.2	-44.0	-19.2	3.6	1.9
O=C1C=C(c2cc(C(F)(F)F)cc(C(F)(F)F)c2)C[C@@H](c2ccc(Cl)cc2)C1	1.4	-74.4	19.9	74.4*	-11.4	-6.2
Cc1noc(C)c1NC(=O)Nc1cccc2c1O[C@@H](CN(C)Cc1ccccc1)[C@@H](C)CN([C@H](C)CO)C2=O	2.9	/	-3.9[16.7 µM]	/	/	/
CC1CCC(C(C)C)C(OC(=O)Cn2c(-c3ccc(F)cc3)[n+](C)c3ccccc32)C1 (stereo not given)	-4.3	17.1	65.5*	-17.1	6.3	13.8
O=S(=O)(c1ccccc1)N1CCCCN2[C@H](CO)[C@H](c3ccc(-c4ccccc4F)cc3)[C@@H]2C1	2.3	/	/	/	/	/
CCOC(=O)c1c(CSC(=N)N)n(-c2ccc(C)cc2)c2cc(Br)c(OC(C)=O)cc12	-1.1	-3.1	-40.7	3.1	3.4	-8.7
C[C@H](CO)N1C[C@H](C)[C@@H](CN(C)S(=O)(=O)c2cn(C)cn2)Oc2ncc(C3=CCCC3)cc2C1=O	-5.6	/	-10.7[16.7 µM]	/	/	/
COc1ccc(-c2cn(CC[C@H]3CC[C@H](NS(=O)(=O)c4ccccc4C)[C@H](CO)O3)nn2)cc1	-3.6	/	72.8*[16.7 µM]	/	/	/
CS(=O)(=O)c1ccc(Sc2nc3ccccc3[nH]2)c([N+](=O)[O-])c1	2.1	-12.8	24.0	12.8	27.9	0.0
CNC(=O)C[C@H]1CC[C@H]2[C@@H](COc3ccc(NC(=O)Nc4c(C)noc4C)cc3C(=O)N2C)O1	1.6	/	-29.4[16.7 µM]	/	/	/
CCOC(=O)C1=C(C)NC(C)=C(C(=O)OCC)C1C(=O)OCC(=O)N1CCCCC1C (stereo not given)	-2.6	15.8	/	-15.8	-0.4	3.9
O=C(C[C@H]1C[C@H]2c3cc(NS(=O)(=O)c4ccc(F)cc4)ccc3O[C@H]2[C@@H](CO)O1)NCc1ccc(Oc2ccccc2)cc1	-1.7	/	42.9[16.7 µM]	/	/	/
COc1ccc([C@@H]2[C@@H]3C(=O)N(C(C)(C)C)C(=O)[C@@H]3[C@]3(Cc4ccccc4)C(=O)N(c4cccc(C)c4)C(=O)N23)cc1	4.1	26.8	18.9	-26.8	-7.7	56.0*
Cc1cc(NC(=O)c2cc(-c3ccncc3)nc3c(C)cccc23)no1	17.9	-70.9	/	70.9*	-4.0	17.2
CN1C(=O)c2cc(NC(=O)c3cscn3)ccc2OC[C@H]2O[C@H](CC(=O)NCc3ccc(Cl)c(Cl)c3)CC[C@@H]21	-3.0	/	?	/	/	/
CC(C)CC#Cc1ccc2c(c1)O[C@@H](CN(C)S(=O)(=O)c1cccc(F)c1)[C@@H](C)CN([C@H](C)CO)S2(=O)=O	-1.7	/	67.7*[16.7 µM]	/	/	/
COc1ccccc1C(=O)Nc1ccc(S(=O)(=O)N2CCOCC2)cc1	-2.9	-2.4	/	2.4	-2.1	2.1
Cc1ccc(NC(=O)c2cccc(S(=O)(=O)N3CCN(c4ccccc4)CC3)c2)nc1	5.0	-13.8	57.0*	13.8	3.0	-3.9
CN(Cc1ccc(Cl)cc1Cl)C(=O)c1cccc(S(=O)(=O)N2CCN(c3ccccc3)CC2)c1	-0.4	-43.8	89.9*	43.8	-5.5	-8.1
C[C@H](CO)N1C[C@H](C)[C@H](CN(C)S(=O)(=O)c2ccccc2)Oc2ccc(NS(=O)(=O)c3cccs3)cc2CC1=O	0.0	/	63.9*[16.7 µM]	/	/	/
COc1ccc(-c2sc3ccc(OC)cc3c2-c2ccc(OC)nc2)cc1	0.2	-74.7	20.6	74.7*	9.2	-2.1
NC(=O)c1cc(NC(=O)c2ccc(NS(=O)(=O)c3cccs3)cc2)cc(C(N)=O)c1	-2.0	-6.7	-3.0	6.7	4.6	-2.1
Cc1cccc(NC(=O)CSCC(=O)Nc2ccc(N3CCOCC3)cc2N2CCOCC2)c1	-0.4	-35.2	10.3	35.2	5.7	1.9
C=CCCC(=O)Nc1nc(C)c(-c2csc(Nc3cc(OC)ccc3OC)n2)s1	-2.6	-55.5	-177.9	55.5	2.0	11.9
COc1cc2c(cc1OC)/C(=C/C(=O)c1ccc(OC)c([N+](=O)[O-])c1)NCC2	3.2	-85.4	23.2	85.4*	14.1	-1.8
NC(Cc1ccc(C(F)(F)F)cc1)c1csc(NC(=O)Nc2ccccc2)n1 (stereo not given)	-4.3	/	77.7*	/	/	-2.6

Screening data as filed in PubChem.
